Measurements gathered from unrelated publications.
Lines come from different studies, so protocols differ.
Read-out: enzyme activity
RET: Proto-oncogene tyrosine-protein kinase receptor Ret (RET, Homo sapiens, UniProt P07949)

`Cc1ccc(C(=O)Nc2ccc(CN3CCN(C)CC3)c(C(F)(F)F)c2)cc1C#Cc1cnc2cccnn12` has a remaining activity of 1.4% (Proto-oncogene tyrosine-protein kinase receptor Ret (RET, Homo sapiens, UniProt P07949, M918T); 23.5 nM).
For `COc1cc(NC(=O)Nc2ccc(Br)cc2)cc2sc(NC(=O)c3ccccc3)nc12`, the remaining activity was 120% (RET; inhibitor, radiometric; 0.1 µM).
With `Cc1[nH]c(/C=C2\C(=O)Nc3ccc(F)cc32)c(C)c1C(=O)N[C@H]1CCN(C(=O)N(C)C)C1` the remaining activity was 11% (RET; inhibitor; 1 µM).
`COc1cc(Cl)c(C(=O)N[C@@H](CN[C@H]2CC[C@@H](N)CC2)Cc2ccc(C#N)cc2)cc1-c1ccc(CN[C@H](C)c2ccc(C)cc2)o1` gave a remaining activity of 110% (RET; inhibitor; 1 µM).
`CC(C)(C)c1nc(-c2cccc(NS(=O)(=O)c3c(F)cccc3F)c2F)c(-c2ccnc(N)n2)s1` gave a remaining activity of 81% (RET; inhibitor, radiometric; 1 µM).
The remaining activity of `CCN(CC)CCNC(=O)c1c(C)[nH]c(/C=C2\C(=O)Nc3ccc(F)cc32)c1C` is reported as 22% (RET; inhibitor; 0.1 µM).
`CC(=O)Nc1cccc2c1CCN(C(=O)CCNC(=O)c1ccsc1)C2` has a remaining activity of 104% (RET; inhibitor, radiometric; 0.1 µM).
With `O=C(Nc1cnn(-c2csc(C(=O)NC3COC3)c2)c1)Nc1ccccc1Cl` the remaining activity was 97.8% (RET; inhibitor; 5 µM).
`CCCOc1ccc(OC)c(F)c1C(=O)c1ccc(C(=O)N[C@@H]2CNC[C@H]2NC(=O)c2ccc3[nH]ncc3c2)cc1` has a remaining activity of 100% (RET; inhibitor; 50 nM).
`COCC(=O)Nc1cc(C(=O)NCCc2cnn(C)c2)cc2ncn(CCc3ccccc3)c12` has a remaining activity of 118% (RET; inhibitor, radiometric; 0.1 µM).
`Cc1cnc(NC2CCOCC2)nc1-n1cnc(C(=O)NC(CN)c2cc(F)cc(Cl)c2)c1` (stereo not shown) has a remaining activity of 93% (Proto-oncogene tyrosine-protein kinase receptor Ret (RET, Homo sapiens, UniProt P07949, V804L); inhibitor, radiometric; 1 µM).
The remaining activity of `O=C(Nc1cnn(-c2csc(C(=O)NC3COC3)c2)c1)Nc1c(F)cccc1Cl` is reported as 98.1% (RET; inhibitor; 5 µM).
The remaining activity of `COc1cccc(NC(=O)Nc2c(-c3ccc(Cl)cc3)nn(-c3ccc(F)cc3)c2N)c1` is reported as 110% (RET; inhibitor, radiometric; 0.1 µM).
